Experiments:
Assay type in all cases: cell-based
[1] = target: T1, Muscarinic acetylcholine receptor M3 (Homo sapiens, UniProt P20309); test: Inhibition of [3H]NMS binding to human cloned M3 receptor expressed in CHO cells at 1 uM
Target sequence in this assay (P20309 whole entry, looked up): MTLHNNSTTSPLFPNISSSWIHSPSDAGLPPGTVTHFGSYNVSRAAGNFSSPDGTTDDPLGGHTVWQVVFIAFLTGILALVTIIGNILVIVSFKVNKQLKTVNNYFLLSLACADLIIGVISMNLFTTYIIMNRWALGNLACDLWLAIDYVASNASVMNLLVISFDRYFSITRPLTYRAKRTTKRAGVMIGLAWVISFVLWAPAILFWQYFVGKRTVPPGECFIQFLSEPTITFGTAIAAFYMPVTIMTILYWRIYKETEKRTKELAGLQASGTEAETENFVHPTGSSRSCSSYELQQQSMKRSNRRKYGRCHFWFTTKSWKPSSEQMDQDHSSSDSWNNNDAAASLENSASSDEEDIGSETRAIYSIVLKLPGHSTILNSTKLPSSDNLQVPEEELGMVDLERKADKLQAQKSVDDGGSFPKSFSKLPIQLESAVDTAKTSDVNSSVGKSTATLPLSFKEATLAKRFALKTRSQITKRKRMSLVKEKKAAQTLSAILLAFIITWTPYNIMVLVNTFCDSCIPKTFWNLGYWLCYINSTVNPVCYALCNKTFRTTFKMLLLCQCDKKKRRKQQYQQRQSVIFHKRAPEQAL

[2] = target: T1, Muscarinic acetylcholine receptor M3; test: Inhibition of [3H]NMS binding to human cloned M3 receptor expressed in CHO cells
Method in brief: (§1)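 Competition against specific [3H]-NMS binding on membranes of CHO cells expressing cloned human receptor subtypes. Assay buffer 50 mM Tris-HCl, 10 mM MgCl2, 1 mM EDTA, pH 7.4, highest final concentration 10 µM.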
Target sequence in this assay (P20309 whole entry): as the sequence (P20309 whole entry, looked up) above

[3] = target: T2, Muscarinic acetylcholine receptor M4 (Homo sapiens, UniProt P08173); test: Inhibition of [3H]NMS binding to human cloned M4 receptor expressed in CHO cells; method in brief: as §1
T2 sequence (P08173 whole entry): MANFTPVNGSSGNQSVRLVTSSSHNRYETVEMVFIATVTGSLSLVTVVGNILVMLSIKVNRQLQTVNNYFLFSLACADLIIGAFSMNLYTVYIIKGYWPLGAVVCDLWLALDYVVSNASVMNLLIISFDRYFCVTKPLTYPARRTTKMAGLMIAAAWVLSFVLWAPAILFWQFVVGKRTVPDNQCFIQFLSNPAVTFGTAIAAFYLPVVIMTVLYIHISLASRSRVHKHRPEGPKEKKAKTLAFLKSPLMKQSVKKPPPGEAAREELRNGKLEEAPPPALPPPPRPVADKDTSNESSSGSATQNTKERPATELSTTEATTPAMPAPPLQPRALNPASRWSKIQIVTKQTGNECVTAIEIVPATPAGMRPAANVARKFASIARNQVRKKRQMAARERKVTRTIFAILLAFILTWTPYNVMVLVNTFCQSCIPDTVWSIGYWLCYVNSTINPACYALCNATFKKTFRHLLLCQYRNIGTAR

[4] = target: T3, Muscarinic acetylcholine receptor M1 (Homo sapiens, UniProt P11229); test: Inhibition of [3H]NMS binding to human cloned M1 receptor expressed in CHO cells; method in brief: as §1
T3 sequence (P11229 whole entry): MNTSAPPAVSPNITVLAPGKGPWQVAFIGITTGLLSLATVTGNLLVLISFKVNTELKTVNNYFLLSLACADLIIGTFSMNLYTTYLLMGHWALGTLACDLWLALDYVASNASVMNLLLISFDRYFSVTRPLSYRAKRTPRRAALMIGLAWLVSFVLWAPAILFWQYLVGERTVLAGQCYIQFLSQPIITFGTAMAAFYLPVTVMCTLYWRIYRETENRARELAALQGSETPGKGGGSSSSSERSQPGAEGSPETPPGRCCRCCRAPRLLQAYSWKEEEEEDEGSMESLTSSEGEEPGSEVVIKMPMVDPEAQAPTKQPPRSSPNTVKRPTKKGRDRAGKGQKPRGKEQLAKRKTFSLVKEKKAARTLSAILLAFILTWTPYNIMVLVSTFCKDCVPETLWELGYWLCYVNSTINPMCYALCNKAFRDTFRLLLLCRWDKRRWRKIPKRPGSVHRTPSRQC

[5] = target: T4, Muscarinic acetylcholine receptor M5 (Homo sapiens, UniProt P08912); test: Inhibition of [3H]NMS binding to human cloned M5 receptor expressed in CHO cells; method in brief: as §1
T4 sequence (P08912 whole entry): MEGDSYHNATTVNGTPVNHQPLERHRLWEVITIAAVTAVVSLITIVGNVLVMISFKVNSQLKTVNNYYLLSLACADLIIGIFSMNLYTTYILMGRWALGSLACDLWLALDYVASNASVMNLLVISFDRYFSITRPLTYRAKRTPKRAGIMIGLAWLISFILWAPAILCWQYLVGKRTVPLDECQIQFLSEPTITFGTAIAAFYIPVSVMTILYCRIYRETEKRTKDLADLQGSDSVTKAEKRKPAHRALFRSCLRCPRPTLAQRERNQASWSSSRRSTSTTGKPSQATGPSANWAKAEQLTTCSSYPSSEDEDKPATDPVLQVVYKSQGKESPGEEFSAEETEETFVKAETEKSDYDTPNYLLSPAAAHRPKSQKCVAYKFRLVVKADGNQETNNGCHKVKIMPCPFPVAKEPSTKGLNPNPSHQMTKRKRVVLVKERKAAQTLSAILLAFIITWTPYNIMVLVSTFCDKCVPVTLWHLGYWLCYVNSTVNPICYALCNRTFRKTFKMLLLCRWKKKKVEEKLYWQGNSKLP

Compound	inhibition [1]	Ki [2]	Ki [3]	Ki [4]	Ki [5]
NC1CCN(C(=O)[C@H]2CCCN2C(=O)[C@@H]2CCCN2C(=O)CC(c2ccccc2)(c2ccccc2)c2ccccc2)C1 (some centres undefined)	0%				
NCc1cccc(NC(=O)[C@H]2CCCN2C(=O)[C@@H]2CCCN2C(=O)CC(c2ccccc2)(c2ccccc2)c2ccccc2)c1	12%				
O=C([C@H]1CCCN1C(=O)[C@@H]1CCCN1C(=O)CC(c1ccccc1)(c1ccccc1)c1ccccc1)N1CCC2NCCC21 (some centres undefined)	7%				
NCC1CCN(C(=O)[C@H]2CCCN2C(=O)[C@@H]2CCCN2C(=O)CC(c2ccccc2)(c2ccccc2)c2ccccc2)CC1	59%	150 nM			
NCC1CCCN(C(=O)[C@H]2CCCN2C(=O)[C@@H]2CCCN2C(=O)CC(c2ccccc2)(c2ccccc2)c2ccccc2)C1 (some centres undefined)	32%				
NC1CCC(NC(=O)[C@H]2CCCN2C(=O)[C@@H]2CCCN2C(=O)CC(c2ccccc2)(c2ccccc2)c2ccccc2)CC1 (some centres undefined)	-7%				
Nc1ccccc1NC(=O)[C@H]1CCCN1C(=O)[C@@H]1CCCN1C(=O)CC(c1ccccc1)(c1ccccc1)c1ccccc1	11%				
O=C(NCC1CCN(C2CCCC2)CC1)[C@H]1CCCN1C(=O)[C@@H]1C[C@@H](O)CN1C(=O)CC(c1ccc(F)cc1)(c1ccc(F)cc1)c1ccc(F)cc1		0.51 nM	48 nM	210 nM	3200 nM
NCCCNC(=O)[C@H]1CCCN1C(=O)[C@@H]1CCCN1C(=O)CC(c1ccccc1)(c1ccccc1)c1ccccc1	2%				
CCN1CCC(CNC(=O)[C@H]2CCCN2C(=O)[C@@H]2C[C@@H](O)CN2C(=O)CC(c2ccc(F)cc2)(c2ccc(F)cc2)c2ccc(F)cc2)CC1		0.92 nM	92 nM	580 nM	2800 nM
NCC1CCN(C(=O)[C@H]2CCCN2C(=O)[C@@H]2CCCN2C(=O)CC(c2ccccc2)(c2ccccc2)c2ccccc2)C1 (some centres undefined)	7%				
N[C@H]1CCCC[C@@H]1NC(=O)[C@H]1CCCN1C(=O)[C@@H]1CCCN1C(=O)CC(c1ccccc1)(c1ccccc1)c1ccccc1	80%	48 nM			
O=C(NCC1CCNC1)[C@H]1CCCN1C(=O)[C@@H]1CCCN1C(=O)CC(c1ccccc1)(c1ccccc1)c1ccccc1 (some centres undefined)	33%				
NCc1ccc(NC(=O)[C@H]2CCCN2C(=O)[C@@H]2CCCN2C(=O)CC(c2ccccc2)(c2ccccc2)c2ccccc2)cc1	9%				
O=C(NC[C@@H]1CCCNC1)[C@H]1CCCN1C(=O)[C@@H]1C[C@@H](O)CN1C(=O)CC(c1ccc(Cl)cc1)(c1ccc(Cl)cc1)c1ccc(Cl)cc1		1.6 nM	120 nM	460 nM	2700 nM
O=C(NCCC1CCNCC1)[C@H]1CCCN1C(=O)[C@@H]1C[C@@H](O)CN1C(=O)CC(c1ccc(Cl)cc1)(c1ccc(Cl)cc1)c1ccc(Cl)cc1		1.2 nM	24 nM	260 nM	950 nM
O=C(NCCC1CCNCC1)[C@H]1CCCN1C(=O)[C@@H]1CCCN1C(=O)CC(c1ccccc1)(c1ccccc1)c1ccccc1	88%	29 nM			
O=C(NCC1CCN(CC2CCC2)CC1)[C@H]1CCCN1C(=O)[C@@H]1C[C@@H](O)CN1C(=O)CC(c1ccc(F)cc1)(c1ccc(F)cc1)c1ccc(F)cc1		0.53 nM	31 nM	220 nM	3100 nM
Nc1ccc(NC(=O)[C@H]2CCCN2C(=O)[C@@H]2CCCN2C(=O)CC(c2ccccc2)(c2ccccc2)c2ccccc2)cc1	8%				
CC(C)NC(=O)[C@H]1CCCN1C(=O)[C@@H]1C[C@@H](O)CN1C(=O)CC(c1ccc(F)cc1)(c1ccc(F)cc1)c1ccc(F)cc1		2.4 nM	180 nM	800 nM	> 5400 nM
NCCNC(=O)[C@H]1CCCN1C(=O)[C@@H]1CCCN1C(=O)CC(c1ccccc1)(c1ccccc1)c1ccccc1	-4%				
O=C(NCC1CCN(CC2CC2)CC1)[C@H]1CCCN1C(=O)[C@@H]1C[C@@H](O)CN1C(=O)CC(c1ccc(F)cc1)(c1ccc(F)cc1)c1ccc(F)cc1		0.17 nM	20 nM	65 nM	1600 nM

Compound	inhibition [1]	Ki [2]	Ki [3]	Ki [4]	Ki [5]
O=C([C@H]1CCCN1C(=O)[C@@H]1CCCN1C(=O)CC(c1ccccc1)(c1ccccc1)c1ccccc1)N1CC2CNCC2C1 (some centres undefined)	7%				
O=C(NC[C@@H]1CCCNC1)[C@H]1CCCN1C(=O)[C@@H]1CCCN1C(=O)CC(c1ccccc1)(c1ccccc1)c1ccccc1	91%	23 nM			
O=C(NC[C@@H]1CCCNC1)[C@H]1CCCN1C(=O)[C@@H]1C[C@@H](O)CN1C(=O)CC(c1ccccc1)(c1ccccc1)c1ccccc1		3.7 nM	290 nM	> 2600 nM	> 5100 nM
O=C(NCC1CCN(CC2CCCC2)CC1)[C@H]1CCCN1C(=O)[C@@H]1C[C@@H](O)CN1C(=O)CC(c1ccc(F)cc1)(c1ccc(F)cc1)c1ccc(F)cc1		0.19 nM	11 nM	71 nM	940 nM
O=C(NC1CCNCC1)[C@H]1CCCN1C(=O)[C@@H]1CCCN1C(=O)CC(c1ccccc1)(c1ccccc1)c1ccccc1	4%				
O=C(NCC1CCCCN1)[C@H]1CCCN1C(=O)[C@@H]1CCCN1C(=O)CC(c1ccccc1)(c1ccccc1)c1ccccc1 (some centres undefined)	28%				
NC1CCCC(NC(=O)[C@H]2CCCN2C(=O)[C@@H]2CCCN2C(=O)CC(c2ccccc2)(c2ccccc2)c2ccccc2)C1 (some centres undefined)	59%	170 nM			
O=C(NC[C@@H]1CCCNC1)[C@H]1CCCN1C(=O)[C@@H]1C[C@@H](O)CN1C(=O)CC(c1ccc(F)cc1)(c1ccc(F)cc1)c1ccc(F)cc1		0.39 nM	39 nM	300 nM	1700 nM
O=C(NCC1CCNCC1)[C@H]1CCCN1C(=O)[C@@H]1CCCN1C(=O)CC(c1ccccc1)(c1ccccc1)c1ccccc1	82%	49 nM			
NCC1CCCCN1C(=O)[C@H]1CCCN1C(=O)[C@@H]1CCCN1C(=O)CC(c1ccccc1)(c1ccccc1)c1ccccc1 (some centres undefined)	5%				
Nc1cccc(NC(=O)[C@H]2CCCN2C(=O)[C@@H]2CCCN2C(=O)CC(c2ccccc2)(c2ccccc2)c2ccccc2)c1	0%				
O=C([C@H]1CCCN1C(=O)[C@@H]1CCCN1C(=O)CC(c1ccccc1)(c1ccccc1)c1ccccc1)N1CCNCC1	12%				
Nc1ccc(CNC(=O)[C@H]2CCCN2C(=O)[C@@H]2CCCN2C(=O)CC(c2ccccc2)(c2ccccc2)c2ccccc2)cc1	6%				
Nc1cccc(CNC(=O)[C@H]2CCCN2C(=O)[C@@H]2CCCN2C(=O)CC(c2ccccc2)(c2ccccc2)c2ccccc2)c1	6%				
O=C([C@H]1CCCN1C(=O)[C@@H]1CCCN1C(=O)CC(c1ccccc1)(c1ccccc1)c1ccccc1)N1CCCNC1	12%				
O=C(NC1CCNC1)[C@H]1CCCN1C(=O)[C@@H]1CCCN1C(=O)CC(c1ccccc1)(c1ccccc1)c1ccccc1 (some centres undefined)	-4%				
Nc1ccccc1CNC(=O)[C@H]1CCCN1C(=O)[C@@H]1CCCN1C(=O)CC(c1ccccc1)(c1ccccc1)c1ccccc1 (stereo in doubt; 45)	5%				
NC1CCCN(C(=O)[C@H]2CCCN2C(=O)[C@@H]2CCCN2C(=O)CC(c2ccccc2)(c2ccccc2)c2ccccc2)C1 (some centres undefined)	22%				
N[C@@H]1CCCC[C@@H]1NC(=O)[C@H]1CCCN1C(=O)[C@@H]1CCCN1C(=O)CC(c1ccccc1)(c1ccccc1)c1ccccc1	40%				
Nc1ccccc1CNC(=O)[C@H]1CCCN1C(=O)[C@@H]1CCCN1C(=O)CC(c1ccccc1)(c1ccccc1)c1ccccc1 (stereo in doubt; 46)	10%				
O=C([C@H]1CCCN1C(=O)[C@@H]1CCCN1C(=O)CC(c1ccccc1)(c1ccccc1)c1ccccc1)N1CCCNCC1	-2%				

Reference: ChEMBL document CHEMBL1148687, “Identification of a novel 4-aminomethylpiperidine class of M3 muscarinic receptor antagonists and structural insight into their M3 selectivity” (J Med Chem, 2006)
